# In ChEMBL document CHEMBL2311390, “Synthesis and preliminary evaluation of pharmacological properties of some piperazine derivatives of xanthone” (Bioorg Med Chem, 2013):
# How the values were obtained:
# [1] = system: Rattus norvegicus; assay: Hypotensive activity in normotensive Wistar rat assessed as reduction of systolic blood pressure at 0.16 mg/kg, iv after 20 mins; assay type: functional, Artery
# Summary of the method: (§1)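 Male normotensive Wistar rats (170–350 g) anaesthetised with thiopental 75 mg/kg ip; right carotid artery cannulated with heparinised saline-filled polyethylene tubing for pressure recording. After a 5 min stabilisation, compound given into the caudal vein at 1 mL/kg. Systolic pressure is recorded at 0, 5, 10, 20, 30 and 60 min, and the data are reported as mean ± SEM of five to six animals, with one-way ANOVA.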
# [2] = system: Rattus norvegicus; assay: Hypotensive activity in normotensive Wistar rat assessed as reduction of systolic blood pressure at 0.16 mg/kg, iv after 5 mins; assay type: functional, Artery; summary of the method: as §1
# [3] = system: Rattus norvegicus; assay: Hypotensive activity in normotensive Wistar rat assessed as reduction of systolic blood pressure at 0.625 mg/kg, iv after 30 mins; assay type: functional, Artery; summary of the method: as §1
# [4] = system: Rattus norvegicus; assay: Hypotensive activity in normotensive Wistar rat assessed as reduction of diastolic blood pressure at 0.31 mg/kg, iv after 10 mins; assay type: functional, Artery
# Summary of the method: (§2)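 Male normotensive Wistar rats were anaesthetised with thiopental 75 mg/kg ip. The right carotid artery was cannulated with heparinised saline for pressure recording. After 5 min of stabilisation, compound was injected into the tail vein at 1 mL/kg. Systolic and diastolic pressure were followed up to 60 min. Data are means ± SEM of 5–6 rats, analysed by one-way ANOVA.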
# [5] = system: Rattus norvegicus; assay: Hypotensive activity in normotensive Wistar rat assessed as reduction of systolic blood pressure at 0.16 mg/kg, iv after 30 mins; assay type: functional, Artery; summary of the method: as §1
# [6] = system: Rattus norvegicus; assay: Hypotensive activity in normotensive Wistar rat assessed as reduction of diastolic blood pressure at 0.31 mg/kg, iv after 5 mins; assay type: functional, Artery; summary of the method: as §2
# [7] = system: Rattus norvegicus; assay: Hypotensive activity in normotensive Wistar rat assessed as reduction of diastolic blood pressure at 0.31 mg/kg, iv after 30 mins; assay type: functional, Artery; summary of the method: as §2
# [8] = system: Rattus norvegicus; assay: Hypotensive activity in normotensive Wistar rat assessed as reduction of diastolic blood pressure at 0.625 mg/kg, iv after 5 mins; assay type: functional, Artery; summary of the method: as §2
# [9] = system: Rattus norvegicus; assay: Hypotensive activity in normotensive Wistar rat assessed as reduction of systolic blood pressure at 0.31 mg/kg, iv after 10 mins; assay type: functional, Artery; summary of the method: as §1
# [10] = system: Rattus norvegicus; assay: Hypotensive activity in normotensive Wistar rat assessed as reduction of diastolic blood pressure at 0.16 mg/kg, iv after 10 mins; assay type: functional, Artery; summary of the method: as §2
# [11] = system: Rattus norvegicus; assay: Hypotensive activity in normotensive Wistar rat assessed as reduction of diastolic blood pressure at 0.625 mg/kg, iv after 10 mins; assay type: functional, Artery; summary of the method: as §2
# [12] = system: Rattus norvegicus; assay: Hypotensive activity in normotensive Wistar rat assessed as reduction of diastolic blood pressure at 0.31 mg/kg, iv after 20 mins; assay type: functional, Artery; summary of the method: as §2
# [13] = system: Rattus norvegicus; assay: Hypotensive activity in normotensive Wistar rat assessed as reduction of diastolic blood pressure at 0.16 mg/kg, iv after 5 mins; assay type: functional, Artery; summary of the method: as §2
# [14] = system: Rattus norvegicus; assay: Hypotensive activity in normotensive Wistar rat assessed as reduction of diastolic blood pressure at 0.16 mg/kg, iv after 20 mins; assay type: functional, Artery; summary of the method: as §2
# [15] = system: Rattus norvegicus; assay: Hypotensive activity in normotensive Wistar rat assessed as reduction of systolic blood pressure at 0.31 mg/kg, iv after 60 mins; assay type: functional, Artery; summary of the method: as §1
# [16] = system: Rattus norvegicus; assay: Hypotensive activity in normotensive Wistar rat assessed as reduction of systolic blood pressure at 0.625 mg/kg, iv after 20 mins; assay type: functional, Artery; summary of the method: as §1
# [17] = system: Rattus norvegicus; assay: Hypotensive activity in normotensive Wistar rat assessed as reduction of systolic blood pressure at 0.625 mg/kg, iv after 60 mins; assay type: functional, Artery; summary of the method: as §1
# [18] = system: Rattus norvegicus; assay: Hypotensive activity in normotensive Wistar rat assessed as reduction of diastolic blood pressure at 0.31 mg/kg, iv after 60 mins; assay type: functional, Artery; summary of the method: as §2
# [19] = system: Rattus norvegicus; assay: Cardiotoxicity in Wistar rat assessed as PQ interval at 10 mg/kg, iv after 15 mins by ECG analysis; assay type: toxicity, organism-based; design: dose 10 mg/kg, route intravenous; details: in vivo, 0.25 h
# Summary of the method: (§3)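 Male normotensive Wistar rats, 170–350 g, six per group. Compound given iv at a constant volume of 1 mL/kg. ECG was recorded just before dosing and at 1, 5 and 15 min after. PQ, QRS and QT intervals and heart rate were read from the trace. Groups were compared by one-way ANOVA.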
# [20] = system: Rattus norvegicus; assay: Cardiotoxicity in Wistar rat assessed as hear beats per min at 10 mg/kg, iv after 5 mins by ECG analysis; assay type: toxicity, organism-based; design: dose 10 mg/kg, route intravenous; details: in vivo; summary of the method: as §3
# [21] = system: Rattus norvegicus; assay: Cardiotoxicity in Wistar rat assessed as QRS interval at 10 mg/kg, iv after 10 mins by ECG analysis; assay type: toxicity, organism-based; design: dose 10 mg/kg, route intravenous; details: in vivo
# [22] = system: Rattus norvegicus; assay: Cardiotoxicity in Wistar rat assessed as QT interval at 10 mg/kg, iv after 10 mins by ECG analysis; assay type: toxicity, organism-based; design: dose 10 mg/kg, route intravenous; details: in vivo
# [23] = system: Rattus norvegicus; assay: Cardiotoxicity in Wistar rat assessed as QT interval at 10 mg/kg, iv after 15 mins by ECG analysis; assay type: toxicity, organism-based; design: dose 10 mg/kg, route intravenous; details: in vivo, 0.25 h; summary of the method: as §3
# [24] = system: Rattus norvegicus; assay: Cardiotoxicity in Wistar rat assessed as QT interval at 10 mg/kg, iv after 5 mins by ECG analysis; assay type: toxicity, organism-based; design: dose 10 mg/kg, route intravenous; details: in vivo; summary of the method: as §3
# [25] = system: Rattus norvegicus; assay: Cardiotoxicity in Wistar rat assessed as PQ interval at 10 mg/kg, iv after 5 mins by ECG analysis; assay type: toxicity, organism-based; design: dose 10 mg/kg, route intravenous; details: in vivo; summary of the method: as §3
# [26] = system: Rattus norvegicus; assay: Cardiotoxicity in Wistar rat assessed as PQ interval at 10 mg/kg, iv after 10 mins by ECG analysis; assay type: toxicity, organism-based; design: dose 10 mg/kg, route intravenous; details: in vivo
# [27] = system: Rattus norvegicus; assay: Cardiotoxicity in Wistar rat assessed as QRS interval at 5 mg/kg, iv after 10 mins by ECG analysis; assay type: toxicity, organism-based; design: dose 5 mg/kg, route intravenous; details: in vivo
# [28] = system: Rattus norvegicus; assay: Cardiotoxicity in Wistar rat assessed as QT interval at 5 mg/kg, iv after 10 mins by ECG analysis; assay type: toxicity, organism-based; design: dose 5 mg/kg, route intravenous; details: in vivo
# [29] = system: Rattus norvegicus; assay: Cardiotoxicity in Wistar rat assessed as QRS interval at 5 mg/kg, iv after 5 mins by ECG analysis; assay type: toxicity, organism-based; design: dose 5 mg/kg, route intravenous; details: in vivo; summary of the method: as §3
# [30] = system: Rattus norvegicus; assay: Cardiotoxicity in Wistar rat assessed as hear beats per min at 5 mg/kg, iv after 5 mins by ECG analysis; assay type: toxicity, organism-based; design: dose 5 mg/kg, route intravenous; details: in vivo; summary of the method: as §3
# [31] = system: Rattus norvegicus; assay: Cardiotoxicity in Wistar rat assessed as PQ interval at 5 mg/kg, iv after 5 mins by ECG analysis; assay type: toxicity, organism-based; design: dose 5 mg/kg, route intravenous; details: in vivo; summary of the method: as §3
# [32] = system: Rattus norvegicus; assay: Cardiotoxicity in Wistar rat assessed as QT interval at 5 mg/kg, iv after 15 mins by ECG analysis; assay type: toxicity, organism-based; design: dose 5 mg/kg, route intravenous; details: in vivo, 0.25 h; summary of the method: as §3
# [33] = system: Rattus norvegicus; assay: Cardiotoxicity in Wistar rat assessed as hear beats per min at 5 mg/kg, iv after 15 mins by ECG analysis; assay type: toxicity, organism-based; design: dose 5 mg/kg, route intravenous; details: in vivo, 0.25 h; summary of the method: as §3
# [34] = system: Rattus norvegicus; assay: Cardiotoxicity in Wistar rat assessed as hear beats per min at 5 mg/kg, iv after 10 mins by ECG analysis; assay type: toxicity, organism-based; design: dose 5 mg/kg, route intravenous; details: in vivo
# [35] = system: Rattus norvegicus; assay: Cardiotoxicity in Wistar rat assessed as QRS interval at 5 mg/kg, iv after 15 mins by ECG analysis; assay type: toxicity, organism-based; design: dose 5 mg/kg, route intravenous; details: in vivo, 0.25 h; summary of the method: as §3
Compound,Activity [1],Activity [2],Activity [4],Activity [5],Activity [6],Activity [7],Activity [9],Activity [10],Activity [12],Activity [13],Activity [14],Activity [15],Activity [18],other results
COc1ccccc1N1CCN(CCCOc2cccc3c(=O)c4ccccc4oc23)CC1.Cl,113.4 mmHg,109.6 mmHg,107.7 mmHg,111.4 mmHg,107.2 mmHg,103.3 mmHg,122.8 mmHg,99.2 mmHg,105.7 mmHg,97 mmHg,101 mmHg,116 mmHg,97.2 mmHg,Activity [3]: 129.5 mmHg; Activity [8]: 101 mmHg; Activity [11]: 106.5 mmHg; Activity [16]: 129.5 mmHg; Activity [17]: 129.5 mmHg
Cl.Cl.Cl.O=c1c2ccc(Cl)cc2oc2c(OCC(O)CN3CCN(Cc4ccccc4)CC3)cccc12 (racemic),–,–,–,–,–,–,–,–,–,–,–,–,–,Activity [19]: 40.9 ms; Activity [20]: 295.3 bpm; Activity [21]: 19.6 ms; Activity [22]: 72.8 ms; Activity [23]: 78.8 ms; Activity [24]: 74 ms; Activity [25]: 41.9 ms; Activity [26]: 41.1 ms
COc1ccccc1N1CCN(CC(O)COc2cccc3c(=O)c4ccccc4oc23)CC1.Cl (racemic),118.5 mmHg,124 mmHg,103 mmHg,115.7 mmHg,102.8 mmHg,100.6 mmHg,121.8 mmHg,110.2 mmHg,102 mmHg,109.2 mmHg,103.8 mmHg,116 mmHg,98.4 mmHg,–
Cl.Cl.O=c1c2ccccc2oc2c(OCC(O)CN3CCN(C/C=C/c4ccccc4)CC3)cccc12 (racemic),–,–,–,–,–,–,–,–,–,–,–,–,–,Activity [27]: 23.5 ms; Activity [28]: 77 ms; Activity [29]: 23.4 ms; Activity [30]: 328 bpm; Activity [31]: 41.5 ms; Activity [32]: 77.6 ms; Activity [33]: 309 bpm; Activity [34]: 311.3 bpm; Activity [35]: 24 ms
